Test [1] is filed under the species Rattus norvegicus. Kind of test: Compound was tested for its ability to inhibit the after hyperpolarization which follows the action potential in rat sympathetic neurons. In kind it is functional, organism-based. To be noted: Sympathetic neuron. The method, boiled down:
(§1)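 Cultured neurons (3-10 days in culture); action potentials evoked every 5 s by depolarizing current pulses; drugs applied at known concentration in continuously flowing bath. AHP amplitude measured with and without compound for percent inhibition. Dequalinium tested on every cell; EMR = ratio of concentrations of compound and dequalinium giving 50% AHP inhibition in the same experiment. IC50 and EMR from simultaneous nonlinear least-squares Hill fits; each concentration tested on at least three neurons.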

Test [2] is filed under the species Rattus norvegicus. The test is described as follows: The equieffective molar ratio of the concentrations of the test compound and dequalinium that cause 50% inhibition of the after hyper polarization (AHP). It counts as functional. The method, boiled down: as §1
Test [3] is filed under the species Rattus norvegicus. Kind of test: The equieffective molar ratio of the concentrations of the test compound and after hyperpolarization (AHP). In kind it is functional.

This is an account of results in ChEMBL document CHEMBL1129633, “Synthesis and pharmacological testing of dequalinium analogues as blockers of the apamin-sensitive Ca(2+)-activated K+ channel: variation of the length of the alkylene chain” (J Med Chem, 1996).

Each structure is given as a SMILES string.

The term IC50 denotes the concentration at which inhibition is half-maximal. High values mean lower potency, low ones higher potency. In turn, `Nc1cc[n+](CCCCCCCCCCCC[n+]2ccc(N)c3ccccc32)c2ccccc12` had an IC50 in the test filed under Rattus norvegicus [1] of 1700 nM. In addition, the EMR in the test listed under Rattus norvegicus [2] was determined as 1.8.

Consider `Nc1cc[n+](CCCCCCCCCC[n+]2ccc(N)c3ccccc32)c2ccccc12`, for which the EMR in the test filed under Rattus norvegicus [2] was 1.3.

`Nc1cc[n+](CCCC[n+]2ccc(N)c3ccccc32)c2ccccc12` displayed an IC50 in the test filed under Rattus norvegicus [1] of 1800 nM. In addition, in the test listed under Rattus norvegicus [2], the EMR is reported as 3.2.

The compound `Nc1cc[n+](CCCCCC[n+]2ccc(N)c3ccccc32)c2ccccc12` registered a half-inhibitory concentration (IC50) in the test filed under Rattus norvegicus [1] of 2000 nM. The EMR in the test filed under Rattus norvegicus [2] worked out at 1.8.

`Nc1cc[n+](CCC[n+]2ccc(N)c3ccccc32)c2ccccc12` yielded an IC50 in the test filed under Rattus norvegicus [1] of 4500 nM. Further, the EMR in the test filed under Rattus norvegicus [3] was found to be 8.3.

In the test filed under Rattus norvegicus [1], `Nc1cc[n+](CCCCC[n+]2ccc(N)c3ccccc32)c2ccccc12` came in with an IC50 of 1000 nM. The EMR in the test filed under Rattus norvegicus [2] came to 1.

With `Nc1cc[n+](CCCCCCCC[n+]2ccc(N)c3ccccc32)c2ccccc12`, in the test listed under Rattus norvegicus [1], it took 2000 nM to reach half-maximal inhibition (IC50). Moreover, the EMR in the test filed under Rattus norvegicus [2] is listed as 2.1.

Regarding `Cc1cc(N)c2ccccc2[n+]1CCCCCCCCCC[n+]1c(C)cc(N)c2ccccc21.[Cl-].[Cl-]` [DEQUALINIUM CHLORIDE], it took 900 nM to reach half-maximal inhibition in the test listed under Rattus norvegicus [1] (IC50). Further, the EMR in the test filed under Rattus norvegicus [3] is 1.
